How the values were obtained:
Assay type in all cases: functional
Semliki Forest virus [1] = experiment: Antiviral activity against Forest virus (SFV)
Procedure, shortened: (§1)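 ICR or CD-1 mice of both sexes got one drug dose by the route in the line (ip, po or sc). The drug was a suspension in 0.9% NaCl or in a CMC/polysorbate 80/benzyl alcohol/NaCl vehicle. […] Deaths were recorded daily for 6 days, 24 mice/group. ED50 is the minimal dose protecting 50% of mice, by probit analysis.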

Semliki Forest virus [2] = experiment: Effective dose administered perorally againist Forest virus infected mice; details: po; procedure, shortened: as §1
Semliki Forest virus [3] = experiment: Effective dose administered subcutaneously againist Forest virus infected mice; details: sc; procedure, shortened: as §1
Human alphaherpesvirus 1 = experiment: Intraperitoneal administration against herpes simplex virus type-1 (HSV-1) infected mice
Procedure, shortened: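 ICR or CD-1 mice got drug ip in saline as the total daily dose (mg/kg/day). It was split into doses at -40, -28, -20, -3 and +3 h relative to ip inoculation with 5.6×10^4 pfu HSV-1. Mice were followed for 22 days, 15/group. Protection index = (control mortality − treated mortality)/control mortality; >0.25 counted active. Only the lowest protective dose is recorded.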

[4] = test system: Vesicular stomatitis virus; experiment: Evaluation for serum interferon response from a single 800 mg/kg intraperitoneal administration in vesicular stomatitis virus on […] cells.
Procedure, shortened: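 Mice got a single ip 800 mg/kg dose. Blood was drawn 3, 6, 8 and 12 h later from five mice per group and pooled. Interferon titer was measured by plaque reduction with vesicular stomatitis virus on L929 cells. Titer is the reciprocal serum dilution cutting plaques by 50% versus untreated cultures. Peak response within 24 h was banded: ≥2000, ~500-1000, ~50-500, ~10-50 U/mL.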

Structure (SMILES) | ED50 (Semliki Forest virus [1]) [mg/kg] | ED50 (Semliki Forest virus [2]) [mg/kg] | ED50 (Semliki Forest virus [3]) [mg/kg] | Protection index (Human alphaherpesvirus 1) | IFN [4]
Nc1nc(O)c(Br)c(-c2cccnc2)n1 | 75 | > 400 | > 400 | 0.45 | 
Nc1nc(O)c(Cl)c(-c2cccc(Cl)c2)n1 | 135 | > 400 | > 400 | 0.86 | 50 units/mL
Nc1nc(O)c(Cl)c(-c2ccccc2Cl)n1 | 300 |  |  |  | 50 units/mL
Nc1nc(O)c(I)c(-c2ccc(OCc3ccccc3)cc2)n1 | > 400 |  |  |  | 
Nc1nc(O)c(I)c(-c2c(F)cccc2F)n1 | 285 |  |  |  | 
COc1ccccc1-c1nc(N)nc(O)c1Cl | 20 | > 400 |  | 0.53 | 50 units/mL
Nc1nc(O)c(I)c(-c2ccc(Cl)c(Cl)c2)n1 | 115 | > 400 | 240 | 0.36 | >=2000 ml
Nc1nc(O)c(Br)c(-c2cc(F)cc(F)c2)n1 | 150 |  |  | 0 | 50 units/mL
Nc1nc(O)c(I)c(-c2cc(Cl)cc(Cl)c2)n1 | 140 | > 400 | 225 | 0.4 | 50 units/mL
Nc1nc(O)c(Br)c(-c2cc(Cl)ccc2Cl)n1 | 180 | > 400 | > 400 |  | >=2000 ml
Nc1nc(O)c(Cl)c(-c2cccc(O)c2)n1 |  |  |  | 0.5 | 
Nc1nc(O)c(Br)c(-c2cccc(I)c2)n1 | 355 | 170 | > 400 |  | 
Nc1nc(O)c(Cl)c(-c2ccco2)n1 | 120 |  |  |  | 
COc1ccccc1-c1nc(N)nc(O)c1I | 25 | > 400 | 120 | 0.69 | 50 units/mL
Nc1nc(O)c(I)c(-c2cccnc2)n1 | 130 | > 400 | 175 | 0 | 50 units/mL
Nc1nc(O)c(Cl)c(-c2ccc(F)cc2)n1 | 300 | > 400 | 355 | 0.85 | 
Nc1nc(O)c(Br)c(-c2cc(F)ccc2F)n1 | 165 | > 400 |  | 0 | >=2000 ml
Nc1nc(=O)c(Br)c(-c2ccccc2)[nH]1 [BROPIRIMINE] | 100 | 100 | 50 | 0.6 | 
COc1cc(OC)cc(-c2nc(N)nc(O)c2Br)c1 | 15 |  |  |  | 
CCOCCOc1cccc(-c2nc(N)nc(O)c2I)c1 |  |  |  | 0.21 | 
Nc1nc(O)c(I)c(-c2cccc(F)c2F)n1 | > 400 | 365 |  | 0.34 | >=2000 ml
Nc1nc(O)c(I)c(-c2ccccc2Cl)n1 | 90 |  |  | 0.13 | 
Nc1nc(O)c(I)c(-c2cccc(C(F)(F)F)c2)n1 | 160 | > 400 | > 400 | 0.36 | >=2000 ml
COc1ccccc1-c1nc(N)nc(O)c1Br | 15 | > 400 | 100 | 0.92 | 50 units/mL
Nc1nc(O)c(Cl)c(-c2ccc(Cl)c(Cl)c2)n1 | 225 | > 400 | > 400 | 0 | 
Nc1nc(O)c(Br)c(-c2ccc(Cl)c(Cl)c2)n1 | 215 | > 400 | > 400 | 0.29 | 
COc1cc(OC)cc(-c2nc(N)nc(O)c2Cl)c1 | 90 |  |  |  | 

Structure (SMILES) | ED50 (Semliki Forest virus [1]) [mg/kg] | ED50 (Semliki Forest virus [2]) [mg/kg] | ED50 (Semliki Forest virus [3]) [mg/kg] | Protection index (Human alphaherpesvirus 1) | IFN [4]
CCOc1cccc(-c2nc(N)nc(O)c2Cl)c1 |  |  |  | 0.13 | 
Nc1nc(O)c(I)c(-c2cc(F)ccc2F)n1 | 95 | > 400 |  | 0 | >=2000 ml
Nc1nc(O)c(Cl)c(-c2cc(F)cc(F)c2)n1 | 185 | > 400 |  | 0.5 | 50 units/mL
CCOc1cccc(-c2nc(N)nc(O)c2Br)c1 |  |  |  | 0.4 | 
Nc1nc(O)c(Br)c(-c2ccccn2)n1 | 75 | 310 | 65 |  | >=2000 ml
Nc1nc(O)c(I)c(-c2cc(Cl)ccc2Cl)n1 | 305 | 75 | 115 | 0 | >=2000 ml
Nc1nc(O)c(I)c(-c2ccc(C(=O)O)cc2)n1 | 380 |  |  |  | 
Nc1nc(O)c(I)c(-c2ccccc2)n1 | 50 | > 400 | 25 | 0.86 | 50 units/mL
Nc1nc(O)c(Cl)c(-c2ccccc2O)n1 |  |  |  | 0.61 | 
Nc1nc(O)c(I)c(-c2ccc(F)cc2)n1 | 245 | 260 | 250 | 0.29 | >=2000 ml
Nc1nc(O)c(Cl)c(-c2ccccc2)n1 | 100 | 90 | 105 | 0.62 | >=2000 ml
CCOCCOc1cccc(-c2nc(N)nc(O)c2Br)c1 |  |  |  | 0.55 | 
COc1cc(OC)cc(-c2nc(N)nc(O)c2I)c1 | 55 |  |  |  | 
Nc1nc(O)c(Br)c(-c2cnccn2)n1 | 65 | > 400 | 365 |  | 
Nc1nc(O)c(Br)c(-c2ccccc2Cl)n1 | 285 |  |  |  | 
Cc1ccccc1-c1nc(N)nc(O)c1Br | 60 | > 400 | > 400 | 0.2 | 
Nc1nc(O)c(I)c(-c2cccc(I)c2)n1 | 125 |  |  | 0.53 | 50 units/mL
Nc1nc(O)c(I)c(-c2cc(F)cc(F)c2)n1 | 230 | > 400 |  | 0 | >=2000 ml
Nc1nc(O)c(Br)c(-c2ccoc2)n1 | > 400 |  |  |  | 
Cc1ccccc1-c1nc(N)nc(O)c1I | 175 | > 400 | 205 | 0.13 | 
Nc1nc(O)c(I)c(-c2ccccn2)n1 | 215 | 235 | > 400 |  | >=2000 ml
Nc1nc(O)c(Br)c(-c2cccc([N+](=O)[O-])c2)n1 | 140 | > 400 | > 400 | 0.53 | 
Nc1nc(O)c(I)c(-c2ccncc2)n1 | 365 | > 400 | > 400 |  | 
Nc1nc(O)c(Br)c(-c2cccc(F)c2F)n1 | 115 | 330 |  | 0.54 | >=2000 ml
Nc1nc(O)c(Cl)c(-c2cccc3ccccc23)n1 | 80 | > 400 | > 400 | 0.54 | 
CCOc1cccc(-c2nc(N)nc(O)c2I)c1 |  |  |  | 0 | 
